Screening data: PubChem, several laboratories
Rows were chosen to be rich in hits. Some 1.5% of all compounds tested hit in one or more screens of this group.
CSN deneddyl inh: inhibitors of CSN-mediated cullin deneddylation, primary screen, biochemical, fluorescence polarization, uHTS; Purified CSN, SCF-Nedd8-OG deneddylation; inhibition, % at 12.5 µM; COP9 signalosome complex subunit 5 (Homo sapiens), Q92905; 360,000 compounds, 0.38% hits;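 active means pattern-corrected inhibition above about 35%, with an unprinted fluorescence ratio check between 0.5 and 1.5, limit read from the data, passing the limit was not always enough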
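Material: human Csn5 produced in HEK293T cells; Input: enzyme 0.24 nM; Reagent: SCFSkp2-Nedd8OG substrate at 10 nM final; Dosing: 12.5 µM compound; Incubation: 90 min reaction at room temperature; Detection: fluorescence polarization of the substrate; Evaluation: % inhibition of substrate cleavage by Csn5; Control set: substrate-only high control, full reaction low control.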
HNF4A DNA FP: change in binding of human HNF4A to DNA, primary screen, biochemical, fluorescence polarization, FITC-DNA | Hepatocyte nuclear factor 4-alpha (Homo sapiens), P41235 | 1 h | activity change, % at 10 µM | 360,000 compounds, 0.3% hits | AID 1224865, 2016; in the data active means activity change above about 30%, passing the limit was not always enough
Rpn11 block: Rpn11 (PSMD14) deubiquitinase inhibitors, primary screen, biochemical, fluorescence polarization, uHTS. 26S proteasome non-ATPase regulatory subunit 14 (Homo sapiens), O00487. human 26S proteasome, Ub4-pepOG fluorescence polarization; 20S core pre-blocked with epoxomicin. inhibition, % at 20 µM. 360,000 compounds, 0.59% hits;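 active means inhibition at 20 µM, scaled to each plate's controls, above about 33%, limit read from the data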
Target sequence (O00487 whole entry, looked up): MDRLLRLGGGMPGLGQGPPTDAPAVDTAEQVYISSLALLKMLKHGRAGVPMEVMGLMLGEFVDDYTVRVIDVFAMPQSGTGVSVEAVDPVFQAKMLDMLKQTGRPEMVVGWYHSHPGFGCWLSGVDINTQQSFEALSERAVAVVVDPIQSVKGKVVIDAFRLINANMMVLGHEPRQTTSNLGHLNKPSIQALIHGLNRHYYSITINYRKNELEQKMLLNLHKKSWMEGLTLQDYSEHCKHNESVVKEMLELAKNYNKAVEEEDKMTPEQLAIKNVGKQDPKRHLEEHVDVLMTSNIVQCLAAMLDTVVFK
TPT1 inhibitor: Candida albicans TPT1 enzyme inhibitors, primary screen, biochemical, fluorescence polarization; recombinant caTPT1, FP RNA substrate dephosphorylation; AID 1962, 2009; 300,000 compounds, 0.81% hits; inhibition, % at 5 µM; tRNA 2'-phosphotransferase TPT1 (Candida albicans SC5314);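 active means inhibition above the mean of all tested compounds plus 3 SD, set per screening campaign, cut at about 24% in these data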
Numbers stand for hits; . = inactive; / = no result given.

SMILES	CSN deneddyl inh	HNF4A DNA FP	Rpn11 block	TPT1 inhibitor
CC12CCC(C(=O)CC1=O)C2(C)C (centres undefined)	.	.	.	/
C#CCOCCOCCOCCNc1nc(N2CCN(C(=O)CCCCCCCCCCNC(=O)Cn3cc(C[C@@H](C)O)nn3)CC2)nc(N2CCN(C(=O)CCCCCCCCCCNC(=O)[C@H](CCCCN)n3cc(C[C@@H](C)CC)nn3)CC2)n1	87	.	.	.
Cn1c(N)c(C(=O)CSc2nnc(-c3c[nH]c4ccccc34)n2C2CC2)c(=O)[nH]c1=O	35	.	.	/
COc1ccc(-c2c(C#N)c(N)nc3sc(C(=O)c4ccc(C)cc4)c(N)c23)cc1	.	75	/	.
Cc1ccc(Cn2ccc(NC(=O)c3cc(-c4ccco4)on3)n2)cc1	52	.	.	.
Cc1cc(-c2csc(NC(=O)c3ccc(C#N)cc3)n2)c(C)n1Cc1ccco1	41	.	.	.
COc1ccc(-c2csc(-n3ncc(-c4ccccn4)c3N)n2)cc1	.	28	.	.
COc1ccc(NC(=O)CSc2nc3sc4c(c3c(=O)n2-c2ccc(OC)cc2)CCN(C)C4)cc1	98	.	.	.
Cc1ccccc1CN1CCC(n2nccc2NC(=O)CCCc2ccccc2)CC1	.	.	.	.
CC(Oc1ccc(Cl)cc1Cl)C(=O)Nc1ccncc1 (centres undefined)	48	.	.	.
O=C(CN1CCN(C(=O)c2cccs2)CC1)Nc1ccc(Br)cc1	.	.	.	.
O=C(C[n+]1ccc(C(=O)N/N=C/c2ccc(Br)cc2)cc1)c1ccccc1	.	.	.	.
C#CCOCCOCCOCCNc1nc(N2CCN(C(=O)CCCCCCCCCCNC(=O)Cn3cc(CCCCCN)nn3)CC2)nc(N2CCN(C(=O)CCCCCCCCCCNC(=O)[C@H](CO)n3cc(CCCCCN)nn3)CC2)n1	.	38	.	.
COc1ccc(/C=C2\N=C3CCCCCN3C2=O)cc1OC	.	.	.	.
CCc1ccc2c(c1)c1nc(C)sc1n2CC	54	.	.	.
O=C(CN1CCN(CC(=O)Nc2ccc(F)cc2)CC1)NCC1(N2CCOCC2)CCCCC1	.	.	.	/
CSCCC(NC(=O)c1ccco1)C(=O)NCCc1ccc(Cl)cc1 (centres undefined)	37	.	.	/
Cc1ccccc1N1C(=O)CSC1=C(C#N)C#N	.	.	/	.
O=C(COC(=O)CCS(=O)(=O)c1ccccc1)Nc1ccc(N2CCCCC2)cc1	.	.	.	/
CCCCCN(C(=O)CN1CCC(Cc2ccccc2)CC1)c1c(N)n(CCCC)c(=O)[nH]c1=O	.	37	.	.
Cc1cc(-c2ccc(N=Nc3c(S(=O)(=O)O)cc4cc(S(=O)(=O)O)cc(N)c4c3O)c(C)c2)ccc1N=Nc1c(S(=O)(=O)O)cc2cc(S(=O)(=O)O)cc(N)c2c1O	/	/	/	80
O=C(CN1C(=O)C2CC=CCC2C1=O)Nc1ccc(F)cc1F (centres undefined)	.	.	.	/
Cc1ccc(Cn2ccc(NC(=O)c3cc(-c4ccc5c(c4)OCO5)on3)n2)cc1	112	.	.	/
O=C(Nc1ccccc1-c1nc2ccccc2[nH]1)c1ccc(N2C(=O)CCC2=O)cc1	54	85	/	.
C#CCOCCOCCOCCNc1nc(N2CCN(C(=O)CCCCCCCCCCNC(=O)Cn3cc(CCCCCN)nn3)CC2)nc(N2CCN(C(=O)CCCCCCCCCCNC(=O)[C@H]([C@@H](C)CC)n3cc(CCCCCN)nn3)CC2)n1	64	52	.	.
COc1ccc(C(=O)C2CCCN(C(=O)c3csc(SC)n3)C2)cc1F (centres undefined)	.	.	.	/
CCN(CCc1ccccc1)c1ccc2c(c1)C1CC2CCN1Cc1ccccc1 (centres undefined)	.	.	.	/
Cc1ccc(-n2nc3c(N4CCC(C(=O)NCCc5ccccc5C)CC4)nnc(C)c3c2C)cc1	.	.	.	.
